Screens (PubChem BioAssay)
This is a sample that favours compounds with a hit; in the whole collection about 4.3% have one here.
Hep lipid drop: modulators of hepatic lipid droplet formation | AML12 mouse hepatocytes, oleate lipid droplets, BODIPY imaging | inhibition, % at 6.5 µM | hit rate 0.4% among 240,000 | AID 1656;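 active means lipid droplet intensity inhibited by at least 50%, with more than 500 cells counted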
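Technique: fluorescence imaging, 20x objective, two fields per well / Assay system: AML12 hepatocytes (mouse) / Measure: % inhibition of lipid droplet signal / Doses: 6.5 µM single-point dosing / Incubation: overnight exposure / Reagent: 100 µM oleic acid challenge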
SMARCA2 activ: increases SMARCA2 function in MMTV reporter cells | MG213 cells, MMTV-luciferase reporter, dexamethasone, overnight | hit rate 1% among 370,000 | activation, % at 9.1 µM | AID 652017; in the data active means activation above about 7.8%;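 further: 0% = vehicle wells and 100% = reference activator wells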
SR-BI HDL uptake: mouse SR-BI HDL lipid transfer inhibition. Q61009. ldlA[mSR-BI] CHO cells, DiI-HDL uptake fluorescence, 3 h. inhibition, % at 12.5 µM. hit rate 0.96% among 320,000. AID 488896;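 active means mean replicate inhibition of at least 70% and a set share of replicates each scoring 70 or more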;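 further: 0% = median of neutral control wells and 100% = median of positive control wells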
Target sequence (Q61009 whole entry, looked up): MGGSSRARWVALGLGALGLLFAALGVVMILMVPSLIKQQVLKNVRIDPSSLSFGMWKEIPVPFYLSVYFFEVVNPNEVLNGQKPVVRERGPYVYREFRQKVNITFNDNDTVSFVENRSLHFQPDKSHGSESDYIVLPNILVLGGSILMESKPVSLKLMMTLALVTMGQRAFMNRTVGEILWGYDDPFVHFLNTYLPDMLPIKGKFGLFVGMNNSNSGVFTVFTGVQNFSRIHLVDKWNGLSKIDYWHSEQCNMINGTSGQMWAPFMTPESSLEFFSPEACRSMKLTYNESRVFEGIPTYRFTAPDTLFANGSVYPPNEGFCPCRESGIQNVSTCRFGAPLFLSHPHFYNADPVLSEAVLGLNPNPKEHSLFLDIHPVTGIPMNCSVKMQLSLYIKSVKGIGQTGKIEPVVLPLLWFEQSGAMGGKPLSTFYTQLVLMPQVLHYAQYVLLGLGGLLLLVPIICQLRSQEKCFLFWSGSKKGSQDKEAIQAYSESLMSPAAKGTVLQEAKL
AHR activator: human AHR activation | hit rate 2.5% among 320,000 | P35869 | activation, % at 5 µM | AHR-responsive luciferase reporter cells, luminescence; in the data active means activation above about 47%;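 further: 0% = vehicle wells and 100% = reference agonist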
Yeast superoxide: lowers age-related superoxide in aged yeast cells; S. cerevisiae aged cells, superoxide DHE fluorescence; hits give low values; superoxide response (% of plate mean), % at 10 µM; hit rate 0.18% among 330,000; AID 2690;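 active means superoxide response under a set limit, about three screen SD below normal, cut at about 65% in these data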;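 further: yeast aged for seven days with compound at 30 °C before DHE staining; 100% = average MFI of all compound-treated wells on the plate with controls excluded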
SR-BI uptake up: SR-BI HDL lipid transfer activation. CHO ldlA[mSR-BI] cells, DiI-HDL uptake fluorescence, 3 h; 100 = double the neutral-control signal. activation, % at 12.5 µM. hit rate 0.096% among 320,000. AID 504775;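 active means mean replicate activation of at least 60% and every replicate at or above 60%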;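 further: 0% = median plate neutral-control signal and 100% = twice that signal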
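Test system: SR-BI-overexpressing, LDLR-lacking CHO cells. Measured by: DiI fluorescence, bottom read. Medium: Ham's F12 with 0.5% BSA, HEPES 25 mM, pH 7.4. Timing: 3 h uptake period with compound, 37 °C.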
* = called active by the depositor; . = not tested or not shown.

SMILES	Hep lipid drop	SMARCA2 activ	SR-BI HDL uptake	AHR activator	Yeast superoxide	SR-BI uptake up
O=[N+]([O-])c1ccc(COc2ccc(-c3[nH]ncc3-c3ccccc3)c(O)c2)cc1	-6	-4	14	57*	114	-14
O=C(N/N=C1\SCC(=O)N1CCc1ccccc1)c1cccs1	-1	-3	4	51*	113	-4
c1cc(Nc2ncnc3sccc23)cc(-c2nnc3n2CCCCC3)c1	.	-4	-5	49*	95	5
O=C(Nc1ccc(O)c(-c2nc3ccccc3s2)c1)C1=COCCO1	0	-3	-4	50*	91	4
CC(C)(C)S(=O)(=O)N1C[C@@H]2C(=C(CCO)C[C@@H]3C(=O)N(c4ccccc4)C(=O)[C@@H]32)[C@H]1CCO	.	6	.	.	.	.
Cc1ccc(C(=O)c2coc3c2C(=O)C(=O)c2ccccc2-3)cc1	-29	-4	-16	50*	106	16
Nc1[nH]c2cc(C(F)(F)F)ccc2c1C(=O)N1CCN(CCc2ccccc2)CC1	.	-4	.	.	.	.
Cc1sc2cc3c(c(C(=O)c4ccccc4)[n+]2c1C)-c1cccc2cccc-3c12	-47	-9	.	7	100	.
Cc1cc(O)cc(=O)n1-c1cccc(C(F)(F)F)c1	.	-4	.	.	.	.
Nc1cc(Cl)nc(N/N=C/c2ccccc2[N+](=O)[O-])n1	.	4	50	52*	95	-50
NC(=S)NN=C1CCCCCCCCCC1	.	-1	76*	.	.	-76
COC(=O)C1CN(Cc2ccccc2)CCS(=O)(=O)N1Cc1ccc(Cl)cc1 (configuration not stated)	.	-2	.	.	.	.
Cc1cccc(N/N=C/c2ccncc2)c1	.	4	6	6	106	-6
O=C([C@@H]1C[C@H]1c1ccccc1)N1CC[C@H]2[C@H](CCCN2Cc2cc(F)cc(F)c2)C1	.	-3	.	.	.	.
COC(=O)[C@]12C[C@H](CC(=O)NCC3CCCCC3)C(=O)N(Cc3ccc(Cl)cc3Cl)C1=C[C@H](C(C)C)O[C@@H]2C1CC1	.	-1	.	.	.	.
COc1ccc(C(=O)O/N=C(\N)c2ccc(OC)c(OC)c2)c(OC)c1	-21	.	66	0	90	-66
COc1ccc(C2NC(=S)N(Cc3ccc(Cl)cc3)C(C)=C2C(C)=O)cc1 (configuration not stated)	.	-5	.	.	.	.
Cc1ccc(NC2CC(=O)N(c3cccc([N+](=O)[O-])c3)C2=O)cc1 (configuration not stated)	7	-1	83*	1	101	-83
CCOC(=O)[C@]12CCCCC/C=C\1N(CCc1ccc(Cl)cc1)C(=O)[C@H]2CC(=O)NCc1cccc2ccccc12	.	-3	.	.	.	.
COc1cc(C(=O)Nc2ccc(C)cc2)c2ccccc2n1	-20	0	36	43	94	-36
C/C(CC(=O)Nc1ccc(Cl)c(C(F)(F)F)c1)=N\NC(=O)c1cc2ccccc2cc1O	-8	-1	112*	3	91	-112
O=C(OCCN1CCN(C2CN(Cc3cn(Cc4ccccc4F)nn3)S(=O)(=O)C2)CC1)c1cc2ccccc2o1 (configuration not stated)	.	5	.	.	.	.
CCn1c(NC(=O)c2ccco2)c(-c2ccccc2Cl)c(=O)c2ccccc21	.	8.0*	-28	-3	105	28
COc1cc(CN2CCN(C(=O)c3ccc(-c4ccccc4)cc3)CC2)cc(OC)c1OC	-6	0	84*	0	96	-84
CCOC(=O)CN1C(=O)[C@]2(OCCC=C[C@H]2C)c2ccccc21	.	-3	.	.	.	.
SMILES	Hep lipid drop	SMARCA2 activ	SR-BI HDL uptake	AHR activator	Yeast superoxide	SR-BI uptake up
CC(=NCCc1c(C)[nH]c2ccc(OCc3ccccc3)cc12)C1=C(O)CC(c2ccccc2)CC1=O (configuration not stated)	0	-4	58	77*	104	-58
O=C(/C=C/c1ccc(O)cc1)c1ccc(NC2=C(N3CCCCC3)C(=O)c3ccccc3C2=O)cc1	.	-4	90*	4	155	-90
Cc1ccc(C(=O)ONC(=O)c2ccc(Cl)cc2)cc1[N+](=O)[O-]	-21	-3	-4	55*	93	4
Cn1cc(Cl)c(C(=O)Nc2nc3ccccc3s2)n1	8	7.9*	-13	32	104	13
O=C1N2Cc3ccccc3C2CS(=O)(=O)N1C1CCCC1 (configuration not stated)	.	0	.	.	.	.
CC(C)N1CCCCC(NC(=O)c2ccccc2)C1=O (configuration not stated)	.	-2	.	.	.	.
CCCC(=O)Nc1nc2c(OC)ccc(OC)c2s1	.	-2	30	68*	91	-30
Cc1ccccc1CN1[C@@H](C)[C@H](c2ccccc2)Oc2cccc(N3CCCC3)c2S1(=O)=O	.	-5	.	.	.	.
COC(=O)[C@]12CCCCC=C1N(Cc1ccc(OC)cc1)C(=O)[C@@H]2CC(=O)N1CCCC1	.	-4	.	.	.	.
c1ccc(-c2nc(NCCCN3CCOCC3)c3ccccc3n2)cc1	18	-2	11	14	88	-11
CCOC(=O)CC(=O)CSc1nc(-c2ccc3c(c2)OCO3)cc(C(F)(F)F)c1C#N	.	.	0	60*	97	0
O=C(OCc1cn(Cc2ccc(F)c(F)c2)nn1)N1CCCC1	.	1	.	.	.	.
O=C(c1cccc(F)c1F)N1CCCC(c2nc(-c3cccs3)no2)C1 (configuration not stated)	.	4	.	.	.	.
COc1ccc(/C=N/NC(=O)CN2CCCC2)cc1	22	2	-19	5	98	19
Cc1ccc(C)c(/C=N/n2cc(-c3ccccc3)[nH]c2=S)c1	6	-3	29	62*	102	-29
COc1ccccc1Cc1c(-c2cccc(Cl)c2)nc2c3ccccc3ccn12	.	3	.	.	.	.
COc1ccc(O)c(/C=N/Nc2nc3ccccc3[nH]2)c1	4	-6	-13	24	100	13
COc1ccc(C)c2sc(NC(=O)c3cccc(N4C(=O)CCC4=O)c3)nc12	-2	-2	6	17	94	-6
CCC1=NN(C(=O)c2cccc([N+](=O)[O-])c2)C(O)(c2ccc(C)cc2)C1 (configuration not stated)	.	3	76*	7	91	-76
C=CCc1c(C)nc(SC)nc1Nc1ccc(C)cc1	-21	-2	1	22	82	-1
CCC[C@@H](/C=C/C(=O)OC(C)(C)C)Sc1ccc(N)cc1	.	-1	.	.	.	.
CCOC(=O)c1nc(NNC(=O)c2ccc([N+](=O)[O-])cc2)sc1C	-22	-2	91*	12	84	-91
CCc1nnc(N/N=C/c2ccccc2Cl)n1N	.	-3	-11	53*	86	11
Cc1ccc(NC(=O)[C@@H](Cc2ccccc2)NC(=O)[C@H]2O[C@@H](n3ccc(=O)[nH]c3=O)[C@H](O)[C@@H]2O)cc1C	.	2	.	.	.	.
CCOc1cc([N+](=O)[O-])cc(/C=N/NC(=O)c2c(-c3ccccc3)noc2C)c1O	-1	.	72*	2	103	-72
